# Experimental data as given in ChEMBL document CHEMBL1138229, “Novel cyano- and amidino-substituted derivatives of styryl-2-benzimidazoles and benzimidazo[1,2-a]quinolines. Synthesis, photochemical synthesis, DNA binding, and antitumor evaluation, part 3” (J Med Chem, 2007).
# Activity calls are given as the source filed them. The rule behind the calls is not given here.
# Columns and labels:
# SW-620 [1] = assay: Cell cycle arrest in human SW620 cells assessed as accumulation at Sub G1 phase after 48 hrs at 5 uM; format: functional
# Summary of the method: (§1)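 Cells seeded at 2 × 10^5 per well and incubated overnight before compound at 5 × 10^-6 M. After 24, 48 or 72 h, attached and floating cells were pooled, PBS-washed and fixed in 70% ethanol. RNase A (0.1 µg/µl, 37 °C, 15 min), then propidium iodide 1 µg/mL; flow cytometry of 20 000 events. Results given as percent of cells per phase; significance at p < 0.05.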
# DNA = assay: Binding affinity to calf thymus DNA by thermal melting temperature assay; format: nucleic-acid assay; conditions: Bos taurus
# Summary of the method: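 ct-DNA (as phosphate concentration) in sodium cacodylate buffer pH 7.0, I = 0.05 mol dm-3. Compound/polynucleotide ratio r = 0.3. Absorbance at 260 nm followed against temperature, ligand absorbance subtracted. Tm taken as transition midpoint by first derivative or tangent method. ΔTm = Tm(complex) − Tm(free DNA), averaged over at least two runs, error ±0.5 °C.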
# HeLa [2] = assay: Cell cycle arrest in human HeLa cells assessed as accumulation at Sub G1 phase after 72 hrs at 5 uM; format: functional; summary of the method: as §1
# SW-620 [3] = assay: Cell cycle arrest in human SW620 cells assessed as accumulation at Sub G1 phase after 24 hrs at 5 uM; format: functional; summary of the method: as §1
# MIA PaCa-2 = assay: Antitumor activity against human MiaPaCa2 cells after 72 hrs by MTT assay; format: functional, cell-based; conditions: MIA PaCa-2, 72 h
# Summary of the method: (§2)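 Cells from ATCC grown as monolayers in DMEM with 10% FBS, 2 mM L-glutamine, penicillin/streptomycin, 5% CO2, 37 °C. Seeded on day 0 at 1 × 10^4/mL (2 × 10^4/mL for MCF-7). Five 10-fold dilutions (10^-8 to 10^-4 mol/L) added, then 72 h exposure. MTT read at 570 nm; percent growth vs time-zero and untreated controls. IC50 by linear regression; quadruplicates, three experiments.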
# HeLa [4] = assay: Cell cycle arrest in human HeLa cells assessed as accumulation at G2/M phase after 48 hrs at 5 uM; format: functional; summary of the method: as §1
# HeLa [5] = assay: Cell cycle arrest in human HeLa cells assessed as accumulation at G0/G1 phase after 72 hrs at 5 uM; format: functional; summary of the method: as §1
# HeLa [6] = assay: Antitumor activity against human HeLa cells after 72 hrs by MTT assay; format: functional, cell-based; summary of the method: as §2
# Homo sapiens = species on record: Homo sapiens; assay: Inhibition of Topoisomerase 2-mediated pRYG DNA relaxation activity
# Summary of the method: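 Supercoiled pRYG plasmid with 8 units purified topo II in assay buffer. Test compound or etoposide added as 2 µL of a 1 mM stock per 20 µL reaction. Incubation 37 °C for 30 min; stopped with SDS, then proteinase K (50 µg/mL, 37 °C, 15 min). Gel electrophoresis, post-stained with ethidium bromide 0.5 µg/mL, UV imaging of supercoiled-to-relaxed conversion.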
# SW-620 [7] = assay: Cell cycle arrest in human SW620 cells assessed as accumulation at G1/G0 phase after 72 hrs at 5 uM; format: functional; summary of the method: as §1
# SW-620 [8] = assay: Cell cycle arrest in human SW620 cells assessed as accumulation at S phase after 24 hrs at 5 uM; format: functional; summary of the method: as §1
# SW-620 [9] = assay: Cell cycle arrest in human SW620 cells assessed as accumulation at S phase after 48 hrs at 5 uM; format: functional; summary of the method: as §1
# HEp-2 = assay: Antitumor activity against human Hep2 cells after 72 hrs by MTT assay; format: functional, cell-based; conditions: HEp-2, 72 h; summary of the method: as §2
# MCF7 = assay: Antitumor activity against human MCF7 cells after 72 hrs by MTT assay; format: functional, cell-based; conditions: MCF7, 72 h; summary of the method: as §2
# SW-620 [10] = assay: Cell cycle arrest in human SW620 cells assessed as accumulation at G2/M phase after 48 hrs at 5 uM; format: functional; summary of the method: as §1
# SW-620 [11] = assay: Cell cycle arrest in human SW620 cells assessed as accumulation at G1/G0 phase after 24 hrs at 5 uM; format: functional; summary of the method: as §1
# HeLa [12] = assay: Cell cycle arrest in human HeLa cells assessed as accumulation at Sub G1 phase after 24 hrs at 5 uM; format: functional; summary of the method: as §1
# HeLa [13] = assay: Cell cycle arrest in human HeLa cells assessed as accumulation at G2/M phase after 72 hrs at 5 uM; format: functional; summary of the method: as §1
# SW-620 [14] = assay: Cell cycle arrest in human SW620 cells assessed as accumulation at S phase after 72 hrs at 5 uM; format: functional; summary of the method: as §1
# [15] = Antiproliferative activity against human […] fibroblast after 72 hrs by MTT assay; format: functional; summary of the method: as §2
# SW-620 [16] = assay: Cell cycle arrest in human SW620 cells assessed as accumulation at Sub G1 phase after 72 hrs at 5 uM; format: functional; summary of the method: as §1
# HeLa [17] = assay: Cell cycle arrest in human HeLa cells assessed as accumulation at G0/G1 phase after 24 hrs at 5 uM; format: functional; summary of the method: as §1
# SW-620 [18] = assay: Cell cycle arrest in human SW620 cells assessed as accumulation at G1/G0 phase after 48 hrs at 5 uM; format: functional; summary of the method: as §1
# HeLa [19] = assay: Cell cycle arrest in human HeLa cells assessed as accumulation at Sub G1 phase after 48 hrs at 5 uM; format: functional; summary of the method: as §1
# SW-620 [20] = assay: Cell cycle arrest in human SW620 cells assessed as accumulation at G2/M phase after 24 hrs at 5 uM; format: functional; summary of the method: as §1
# HeLa [21] = assay: Cell cycle arrest in human HeLa cells assessed as accumulation at G2/M phase after 24 hrs at 5 uM; format: functional; summary of the method: as §1
# SW-620 [22] = assay: Antitumor activity against human SW620 cells after 72 hrs by MTT assay; format: functional, cell-based; conditions: SW-620, 72 h; summary of the method: as §2
# HeLa [23] = assay: Cell cycle arrest in human HeLa cells assessed as accumulation at S phase after 48 hrs at 5 uM; format: functional; summary of the method: as §1
# SW-620 [24] = assay: Cell cycle arrest in human SW620 cells assessed as accumulation at G2/M phase after 72 hrs at 5 uM; format: functional; summary of the method: as §1
# HeLa [25] = assay: Cell cycle arrest in human HeLa cells assessed as accumulation at S phase after 24 hrs at 5 uM; format: functional; summary of the method: as §1
# HeLa [26] = assay: Cell cycle arrest in human HeLa cells assessed as accumulation at S phase after 72 hrs at 5 uM; format: functional; summary of the method: as §1
# HeLa [27] = assay: Cell cycle arrest in human HeLa cells assessed as accumulation at G0/G1 phase after 48 hrs at 5 uM; format: functional; summary of the method: as §1
ΔTm (DNA),IC50 (MIA PaCa-2),IC50 (HeLa [6]),Activity (Homo sapiens),IC50 (MCF7),IC50 (SW-620 [22]),Structure (SMILES),Activity (SW-620 [1]),Activity (HeLa [2]),Activity (SW-620 [3]),Activity (HeLa [4]),Activity (HeLa [5]),Activity (SW-620 [7]),Activity (SW-620 [8]),Activity (SW-620 [9]),IC50 (HEp-2),Activity (SW-620 [10]),Activity (SW-620 [11]),Activity (HeLa [12]),Activity (HeLa [13]),IC50 [15],other results
4.9 °C,1000 nM,2000 nM,Active,2000 nM,400 nM,Cl.c1ccc2c(c1)ccc1nc3ccc(C4=NCCN4)cc3n12,12%,3%,3%,32%,28%,30%,39%,26%,2000 nM,49%,12%,2%,40%,2000 nM,Activity (SW-620 [14]): 17%; Activity (SW-620 [16]): 13%; Activity (HeLa [17]): 32%; Activity (SW-620 [18]): 25%; Activity (HeLa [19]): 2%; Activity (SW-620 [20]): 49%; Activity (HeLa [21]): 26%; Activity (HeLa [23]): 36%; Activity (SW-620 [24]): 54%; Activity (HeLa [25]): 42%; Activity (HeLa [26]): 32%; Activity (HeLa [27]): 34%
1 °C,25000 nM,35000 nM,Active,17000 nM,45000 nM,C(=C/c1nc2ccc(C3=NCCN3)cc2[nH]1)/c1ccccc1.Cl,1%,,0.5%,,,49%,45%,39%,27000 nM,15%,36%,,,99000 nM,Activity (SW-620 [14]): 30%; Activity (SW-620 [16]): 0.8%; Activity (SW-620 [18]): 46%; Activity (SW-620 [20]): 19%; Activity (SW-620 [24]): 21%
3.2 °C,2000 nM,3000 nM,,4000 nM,2000 nM,Cl.N=C(NN1CCOCC1)c1ccc2nc3ccc4ccccc4n3c2c1,,2%,,27%,25%,,,,2000 nM,,,3%,35%,4000 nM,Activity (HeLa [17]): 36%; Activity (HeLa [19]): 2%; Activity (HeLa [21]): 34%; Activity (HeLa [23]): 37%; Activity (HeLa [25]): 30%; Activity (HeLa [26]): 39%; Activity (HeLa [27]): 36%
